SMARCA2 activ: SMARCA2 (BRM) function activators, primary screen, cell-based, luminescence, high throughput; activation, % at 9.1 µM; MG213 cells, MMTV-luciferase reporter, dexamethasone, overnight; AID 652017, 2013; actives 1% (n = 370,000); in the data active = activation above about 7.8%
Efflux pump inh: inhibitors of Candida efflux pumps in yeast, primary screen, S. cerevisiae, Nile Red, multiplex; inhibition, % at 10 µM; actives 0.44% (n = 330,000); S. cerevisiae Candida pump triplex;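 active = plate passing quality check with inhibition over a set limit, or well fluorescence over plate mean plus 4 SD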;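 note: Nile Red retained in pooled yeast measured as flow cytometry median fluorescence; higher means more Nile Red kept so more efflux inhibition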
Tb MetRS inh: T. brucei MetRS inhibitors, primary screen, biochemical, luminescence | methionyl-tRNA synthetase (Trypanosoma brucei brucei) | purified T. brucei MetRS, ATP depletion, Kinase-Glo luminescence | inhibition, % at 11.9 µM | actives 0.4% (n = 360,000) | AID 624268, 2012;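 active = inhibition above a per-plate cutoff of the control wells' mean inhibition plus 3 SD, cut at about 5.5% in these data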
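Material: parasite MetRS enzyme / Replication: singlicate, one well per compound / Signal: luminescence of leftover ATP / Schedule: 2 h aminoacylation at 25 °C after 15 min preincubation / Medium: HEPES-MgCl2-KCl buffer plus DTT, spermine, BSA, pyrophosphatase / Doses: 11.9 µM single point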
AHR activator: AHR activators, primary screen, cell-based, luminescence, luciferase reporter, human; Aryl hydrocarbon receptor (Homo sapiens), P35869; activation, % at 5 µM; AHR-responsive luciferase reporter cells; actives 2.5% (n = 320,000); in the data active = activation above about 47%
Target sequence (P35869 whole entry, looked up): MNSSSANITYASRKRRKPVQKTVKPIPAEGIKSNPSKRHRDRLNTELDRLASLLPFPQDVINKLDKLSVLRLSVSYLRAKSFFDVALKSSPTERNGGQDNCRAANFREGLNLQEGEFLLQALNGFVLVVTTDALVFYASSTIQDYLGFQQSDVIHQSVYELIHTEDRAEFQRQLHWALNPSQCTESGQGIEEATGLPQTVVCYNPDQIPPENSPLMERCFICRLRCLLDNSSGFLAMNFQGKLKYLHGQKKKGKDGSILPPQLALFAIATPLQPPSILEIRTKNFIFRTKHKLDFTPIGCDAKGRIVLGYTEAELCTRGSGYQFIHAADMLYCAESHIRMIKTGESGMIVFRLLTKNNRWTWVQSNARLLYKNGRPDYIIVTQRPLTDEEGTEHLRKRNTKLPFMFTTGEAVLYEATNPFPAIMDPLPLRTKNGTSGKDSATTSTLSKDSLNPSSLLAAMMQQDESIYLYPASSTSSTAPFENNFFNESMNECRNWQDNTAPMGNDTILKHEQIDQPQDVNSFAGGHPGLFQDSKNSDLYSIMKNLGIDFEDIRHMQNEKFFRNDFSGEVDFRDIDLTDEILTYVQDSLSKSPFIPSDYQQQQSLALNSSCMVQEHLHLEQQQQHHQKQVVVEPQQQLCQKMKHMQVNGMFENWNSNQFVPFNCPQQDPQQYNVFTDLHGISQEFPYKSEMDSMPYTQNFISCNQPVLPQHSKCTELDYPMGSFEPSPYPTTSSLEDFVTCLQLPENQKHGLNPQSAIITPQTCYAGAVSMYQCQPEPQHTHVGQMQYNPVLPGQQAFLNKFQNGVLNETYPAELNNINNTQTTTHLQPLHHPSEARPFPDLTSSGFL
H9c2 TAG inh: inhibitors of triacylglycerol accumulation, primary screen, cell-based, uHTS, fluorescence, H9c2. H9c2 cells, Nile Red lipid (TAG) fluorescence; cells loaded with 200 µM oleic acid. inhibition, % at 12.5 µM. actives 0.66% (n = 230,000). AID 651582, 2012;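 active = pattern-corrected inhibition of lipid staining of at least 50% with the nuclear-stain viability signal not falling by more than 50%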
A number is an active result; . = inactive; / = not tested or not shown; ! = a repeat was not active. Hits are enriched below; roughly 4.1% of the tested compounds scored in any of these assays.

SMILES	SMARCA2 activ	Efflux pump inh	Tb MetRS inh	AHR activator	H9c2 TAG inh
COC(=O)C1CN(Cc2cn(CCC3OCCO3)nn2)CCS(=O)(=O)N1Cc1ccc(C)cc1 (centres undefined)	.	/	/	/	/
Cn1nccc1C(=O)Oc1cccc(/C=N/NC(=O)c2ccccc2O)c1	.	.	.	69.5	/
COc1ccc(-c2csc(NC(CO)c3nc4ccccc4n3CCCO)n2)cc1 (centres undefined)	.	.	.	55.4	.
Clc1ccc(C[n+]2cc(-c3ccccc3)n3c2CCC3)cc1Cl	.	.	.	.	/
O=C1N2CCc3ccccc3C2CS(=O)(=O)N1Cc1ccc(F)cc1 (centres undefined)	.	/	/	/	/
Cc1cc(C)c2c(N)c(C(=O)Nc3cccc(C)c3C)sc2n1	.	.	.	68	/
Cc1[nH]c2ccccc2c1-c1csc(NC(=O)CN2CCOCC2)n1	.	.	.	70	.
O=c1[nH]c(CSc2nnc3ccccn23)nc2ccccc12	.	.	.	.	/
NC(=O)C1=CN([C@@H]2O[C@H](COP(=O)(O)OP(=O)(O)OC[C@H]3O[C@@H](n4cnc5c(N)ncnc54)[C@H](O)[C@@H]3O)[C@@H](O)[C@H]2O)C=CC1	.	/	/	/	/
CCOc1ccc(S(=O)(=O)Nc2ccc(C(=O)N/N=C(\C)c3ccc(-n4ccnc4)cc3)cc2)cc1	.	.	.	54	.
COc1nc(Nc2cccc([N+](=O)[O-])c2)nc(OC)n1	.	.	.	.	.
COC(=O)[C@]12C[C@H](CC(=O)NCc3ccccc3)C(=O)N(Cc3cccc4ccccc34)C1=C[C@H](C(C)C)O[C@@H]2C1CC1	.	/	/	/	/
O=C1CSc2ccc(C(=O)N3CCCC(C(=O)N4CCCC4)C3)cc2N1 (centres undefined)	.	/	/	/	/
COCCn1c(C)cc(/C=C2\NC(=S)N(C)C2=O)c1C	.	.	.	57	/
CCCCNC(=O)Nc1ccc(Br)cn1	.	.	.	52	.
N#Cc1nc(COc2cccc(Cl)c2)oc1NCc1ccco1	.	.	.	63.0	.
COc1cccc(C(=O)Nc2nc(-c3ccc4c(c3)OCO4)cs2)c1	.	.	.	68	.
COc1ccccc1C(=O)NC1CCCCN(C)C1=O (centres undefined)	.	/	/	/	/
CCOC(=O)c1c(C)[nH]c(C(=O)N/N=C/c2ccc(Br)cc2)c1C	.	.	.	67	/
CN(C)c1cccc(/C=C2\CC3(OC(=O)c4ccc(F)cc4)CCCN2C3)c1 (centres undefined)	.	/	/	/	/
Cc1ccn2c(NCc3ccc4c(c3)OCO4)c(-c3ccc(O)cc3)nc2c1	.	.	.	66.0	/
CCOC(=O)c1[nH]c2ccccc2c1NC(=S)Nc1ccccc1	.	.	.	49.4	.
COC1=C[C@H](C(=O)N[C@H]2CCCC[C@@H]2NC(C)=O)[C@@]2(C)Cc3ccccc3[C@H]2CC1=O	.	/	/	/	/
Cc1cccn2c(=O)c3cc(C(=O)NC4CCCCC4)c(=N)n(CCN4CCOCC4)c3nc12	.	.	.	.	.
N#C/C(=N\Nc1ccc(F)cc1)C(=N)N1CCCCC1	7.8	.	.	.	/
SMILES	SMARCA2 activ	Efflux pump inh	Tb MetRS inh	AHR activator	H9c2 TAG inh
OC(COc1ccc2ccccc2c1)Cn1ccnc1 (centres undefined)	.	.	.	.	/
Oc1cc(-c2ccc(N3CCCCC3)nc2)cc2cccnc12	/	.	.	.	104
CCn1cnc2sc(C(=O)Nc3ccccc3OC)c(C)c2c1=O	.	.	.	68	.
Cc1cc(C)c2nc(SCC#N)cc(C)c2c1	.	.	.	.	/
CC(C)C[C@@H](CO)N1Cc2nnn(Cc3ccccc3)c2-c2ccccc2S1(=O)=O	.	/	/	/	/
Oc1ccc(-c2nc3ccccc3s2)cc1	.	.	.	55	.
Cc1cc(CNC(=O)Nc2ccc3c(c2)OCO3)nn1C	.	.	.	.	/
CCCCNC(=S)N(C)/N=C/c1c(C)[nH]c2ccccc12	.	.	.	71	/
COC(=O)C1CN(Cc2ccc(Cl)cc2)CCS(=O)(=O)N1Cc1cn(Cc2ccc(OC)cc2)nn1 (centres undefined)	.	/	/	/	/
O=C1C=C(NCCc2cc(Br)c(O)c(Br)c2)C(=O)c2ncccc21	.	/	.	/	53
c1coc(-c2nnc3sc(-c4cccs4)nn23)c1	.	.	.	55	.
COc1ccc(-c2cc(-c3cc(F)ccc3O)[nH]n2)cc1OC	.	.	.	50	/
COc1ccc(NS(=O)(=O)c2cccc(C(=O)N/N=C(/C)c3ccc(-n4ccnc4)cc3)c2)cc1	.	/	.	/	.
CCOC(=O)c1ccc(N2Cc3ccccc3C2=NC(=O)c2ccncc2)cc1	.	/	.	/	.
COC(=O)[C@]12C[C@H](CC(=O)N3CCN(C(=O)c4ccco4)CC3)C(=O)N(CCc3ccc(OC)c(OC)c3)C1=C[C@H](C1CCCC1)O[C@@H]2C	.	/	/	/	/
Cc1cc(NCCc2c[nH]c3ccccc23)ccc1Nc1cccnc1	.	/	/	/	/
O=C(Nc1ccc(F)cc1)c1ccc2ncsc2c1	.	.	.	.	/
Cc1ccc2nc(-c3ccc(O)cc3)c(Nc3ccc4c(c3)OCCO4)n2c1	.	.	.	.	.
COc1cc2ncnc(NCc3ccc4c(c3)OCO4)c2cc1OC	.	.	.	63.4	/
CCCCCCCCN1C(=O)[C@@H](CC(=O)NCCCN2CCCC2=O)C[C@@]2(C(=O)OC)C1=C[C@H](C1CCCC1)O[C@@H]2C	.	/	/	/	/
O=C(O)c1ccc(/C=N/NC(=O)c2cc(-c3ccc4c5c(cccc35)CC4)n[nH]2)cc1	.	.	.	77.9	/
O=C(Nc1ccccn1)c1nc(-c2ccccc2)n(-c2ccccc2)n1	.	.	.	56	/
COc1ccc(-c2cn3ccccc3n2)cc1	.	.	.	.	.
Cc1nn(Cc2ccccc2)c(Cl)c1/C=N/NC(=O)c1cccnc1	.	.	.	52	.
CCC(C)N1C(=O)/C(=C/c2c(NCCCOC(C)C)nc3c(C)cccn3c2=O)SC1=S (centres undefined)	.	0.8	.	.	/
SMILES	SMARCA2 activ	Efflux pump inh	Tb MetRS inh	AHR activator	H9c2 TAG inh
Cc1ncsc1C(=O)N1N=C2/C(=C/c3ccccc3)CCCC2C1c1ccccc1 (centres undefined)	.	.	.	.	/
COc1ccc(OC)c(NC(=O)c2cc3ccccc3o2)c1	.	.	.	61	.
O=C(N/N=C/c1cccs1)c1cc(-c2cccc3ccccc23)n[nH]1	.	.	.	48.1	/
CC1CCCC/C1=N\NC(=S)Nc1ccccc1 (centres undefined)	.	.	.	60	.
COc1cccc(C=Nc2ccc(N3CCOCC3)cc2)c1O	.	.	.	.	.
COc1ccc(Cl)cc1NC(=O)NCc1ccc2c(c1)OCO2	.	.	.	76	/
COC(=O)c1c(NC(=O)c2ccc(Br)s2)sc2c1CCC2	.	.	.	.	/
COc1ccc(NC(=O)C2C(c3ccc4c(c3)OCO4)=Nc3ccccc3N2C(=O)c2cccc(C(F)(F)F)c2)cc1 (centres undefined)	.	/	.	/	/
Cc1ccc(O)c(-c2cc(-c3cccc(F)c3)n[nH]2)c1	.	.	.	56	.
CCOc1ccccc1C(=O)Nc1ccc2c(c1)C(=O)NC2=O	.	.	.	47	/
Cn1c2ccccc2c(=O)c2ccc(C#Cc3ccccn3)cc21	.	.	/	.	/
